Here are results for 96 molecules from PubChem BioAssay AID617 (SRMLSC, 2007).

A word on the pIC50: it is the IC50 on a negative log10 scale, so that one unit is a factor of ten.

The structures appear in SMILES notation. pIC50: −log10 of the molar value.

The experiment has as its system E. coli BW25113 ΔtolC growth inhibition, OD615. The experiment is described as follows: E. coli ΔtolC antibacterial growth inhibition – strain BW25113 ΔtolC::kan, dose response (AID 617).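 Further: growth read after 20 h at 37 °C with compound.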 Put shortly:
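Test system: E. coli BW25113 ΔtolC::kan bacteria | Amount: 1:1000 diluted subculture inoculum | Medium: LB plus kanamycin | Timing: 20 h exposure at 37 °C | Signal: Absorbance at 615 nm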
Consider `O=C(CC1CCCCC1)c1c(O)c2ccccc2oc1=O`, for which the pIC50 was 5.76.
Turning to `Brc1cccc(C2CC(c3ccccc3)n3nnnc3N2)c1` (stereo unspecified), the pIC50 was 4.62.
Turning to `N#Cc1nc(COc2ccccc2)oc1N1CCN(Cc2ccccc2)CC1`, the pIC50 was 4.84.
For `O=C(Nc1ccc(C(F)(F)F)cc1)C1CCCN1S(=O)(=O)c1cccc2cccnc12` (stereo unspecified) the value was 4.65.
In the case of `CCCc1[nH]nc2c1C(c1ccc(OC)c(CSC3=NCCS3)c1)C(C#N)=C(N)O2` (stereo unspecified), the pIC50 is 4.16.
`CC1CCCCC1n1c(=S)[nH]c2ccccc2c1=O` (stereo unspecified): the pIC50 is 5.23.
For `CCc1cc(C(=O)COc2ccccc2F)c(O)cc1O` the value was 4.97; for `CC(C)(C)c1cc(C(F)(F)F)nc(SCCCNC(=O)c2ccco2)n1`, 5.20; for `Cc1c(NC(=O)Nc2ccc(Cl)c(Cl)c2)c(=O)n(-c2ccccc2)n1C`, 4.40.
Consider `CC1CCCCN1c1nc(-c2ccncc2)nc2ccccc12` (stereo unspecified), for which the pIC50 was 4.92.
For `O=C(CN(C(=O)CNC(=O)c1ccco1)c1ccc(Cl)c(Cl)c1)NC1CCCCC1` the value was 4.55; for `C=C(C)COc1ccc(-c2nc(N)ncc2-c2ccc(OC)cc2)c(O)c1`, 4.99; for `O=C(c1cc2nc(-c3ccco3)cc(C(F)(F)F)n2n1)N1CCN(c2ccccc2)CC1`, 4.99.
For the molecule `CCCc1cc(C(=O)N2CCN(c3ccccc3C)CC2)cs1`, the pIC50 is 5.07.
For `Cc1cccn2c(=O)c3cc(C(=O)NCc4ccco4)c(=N)n(CCc4ccccc4)c3nc12` the value was 4.37; for `CC1(C)CC2CC(C)(CN2C(=O)c2cc(-c3ccccc3O)on2)C1` (stereo unspecified), 5.47; for `CCOC(=O)c1c(NS(=O)(=O)c2cccc(OC)c2)sc2c1CCC2`, 4.25.
For `CCn1c(C(=O)OC)cc2c1ccn2-c1ccc(F)cc1` the value was 4.77; for `Cc1ccc(-c2noc(CCC(=O)N3CCCc4ccccc43)n2)cc1`, 4.89; for `CCN(c1ccccc1)S(=O)(=O)c1ccc(C(=O)Nc2nnc(COC)o2)cc1`, 5.49.
Turning to `COc1ccccc1-c1cc(C(=O)NC(C)c2ccccc2)no1` (stereo unspecified), the pIC50 is 4.42.
For `COc1ccc(Cl)cc1CN1CCN(c2nc(C)cc(C)c2C#N)CC1` the value was 4.88.
`COc1ccc(-n2c(Cc3cccn3C)nnc2SCC(=O)Nc2ccc(C)c(Cl)c2)cc1`: the pIC50 is 4.84.
As to `CC1=CC(C)(C)N(C(=O)CSc2nnc(-c3ccccc3)o2)c2ccc(C)cc21`, the pIC50 was 4.79.
For `Cc1ccc(Cl)cc1N1CCN(C(=O)CCS(=O)(=O)c2cccc3nonc23)CC1` the value was 4.36; for `COC(=O)c1ccc(NC(=O)CN2CCN(c3cccc(Cl)c3)CC2)cc1`, 4.66.
On to `Cc1ccc(S(=O)(=O)c2nc(Nc3nccs3)sc2Cl)cc1`, for which the pIC50 was 5.61.
For `CCn1c(=O)c(C(=O)Nn2c(C)nc3ccccc3c2=O)c(O)c2ccccc21` the value was 5.49; for `Fc1ccc(-c2cc(C(F)(F)F)nc(NCC3CCCO3)n2)cc1` (stereo unspecified), 4.68.
As to `CC(=O)c1ccccc1OCC(O)CN1CCN(C(c2ccccc2)c2ccccc2)CC1` (stereo unspecified), the negative-log IC50 (pIC50) was 4.85.
On to `C=CCN(CC=C)S(=O)(=O)c1ccc2nc(NC(=O)C(C)C)sc2c1`, for which the pIC50 is 5.18.
Consider `C=C(C)COc1ccc(-c2[nH]ncc2Oc2cccc(OC)c2)c(O)c1`, for which the pIC50 was 5.22.
Take `O=C(Nc1sc2c(c1C(=O)O)CCC2)c1cccs1`: the pIC50 was 4.86.
As for `CC1CC(C)CN(C(=O)CSc2nnc(-c3ccc(Cl)s3)o2)C1` (stereo unspecified), the pIC50 was 4.76.
For `c1ccc(Cn2nnnc2C(c2cccs2)N2CCCCCC2)cc1` (stereo unspecified) the value was 5.02; for `COc1ccc(-c2[nH]ncc2Oc2ccccc2OC)c(O)c1`, 4.98.
For the molecule `COc1ccccc1-c1nnc(SC/C(O)=C(\C#N)c2nc3ccccc3[nH]2)n1C1CCCCC1`, the pIC50 was 4.99.
For `CC(C)(C)n1c(O)c(C=Nc2ccc3c(c2)CCC3)c(=O)[nH]c1=O` the value was 4.89.
For `CC1=CC(C)(C)N2C(=O)C3(SCC(=O)N3c3ccc(O)cc3)c3cc(C)cc1c32` (stereo unspecified) the value was 4.93.
For `Cc1onc(-c2ccccc2)c1C(=O)Nc1nnc(COc2ccc(Cl)cc2)s1` the value was 5.52; for `CS(=O)(=O)N(Cc1nc2sc3c(c2c(=O)[nH]1)CCCC3)C1CCCCC1`, 5.09; for `CCOC(=O)c1cc(C)n(S(=O)(=O)c2ccc(C)cc2)c1C`, 4.91.
Take `Cc1csc(SCC(=O)Nc2nc(-c3ccccc3)cs2)n1`: the pIC50 is 4.85.
For `COc1ccc(-n2c(COc3ccccc3)nnc2SCc2ccc(C#N)cc2)cc1` the value was 4.85.
For `Cc1n[nH]c(C)c1S(=O)(=O)N(CC(=O)Nc1ccc2c(c1)OCCO2)c1ccc(C(C)C)cc1` the value was 4.71.
For `COC(=O)C1=C(N)Oc2cc(C)n(Cc3ccco3)c(=O)c2C1c1cccc(Cl)c1` (stereo unspecified) the value was 4.58.
Consider `CC(C)(C)c1ccc(OCc2nc(-c3ccccn3)no2)c(Br)c1`, for which the pIC50 is 5.17.
With `Cc1cccc(OCCn2c(NC(=O)c3ccco3)nc3ccccc32)c1`, the pIC50 is 4.96.
For `CCOC(=O)N1CCC(Nc2nc3ccccc3nc2NS(=O)(=O)c2ccc(Cl)cc2)CC1` the value was 5.26; for `Cc1ccc(C)c(N2CCN(C(=O)c3ccc(NS(=O)(=O)c4c(C)noc4C)cc3)CC2)c1`, 4.87; for `OC(c1cccc(OCc2ccccc2)c1)c1nnc(-c2ccccc2)o1` (stereo unspecified), 4.14.
For `Cc1ccc2oc(=O)n(Cc3ccccc3OC(C)C)c2c1` the value was 5.05.
For `O=C(Cc1ccccc1)Nc1ccccc1N1CCN(c2ccccc2)CC1` the value was 4.19; for `CCOc1ccccc1C(=O)NC(C(=O)OCC(=O)Nc1nnc(-c2ccccc2)o1)C(C)C` (stereo unspecified), 5.11.
For `CCCOc1ccc(C(=O)N2CCN(c3ccc(NC(=O)CC)cc3Cl)CC2)cc1`, the pIC50 was 4.83.
For `Cc1ccc2c(c1)NC(=O)C(CC(=O)NCCCN1CCN(c3cc(Cl)ccc3C)CC1)O2` (stereo unspecified) the value was 5.57; for `N=c1c2c(n(Cc3ccc(Cl)cc3Cl)c3c1CCC3)CCCC2`, 5.21; for `Cc1cc(N2CCC(C(=O)Nc3ccc(F)cc3)CC2)nc(-c2ccccc2)n1`, 4.65.
Consider `Cc1ccc2cc(C(c3nnnn3C3CCCC3)N(Cc3cccnc3)Cc3ccco3)c(=O)[nH]c2c1` (stereo unspecified), for which the negative-log IC50 (pIC50) is 4.86.
For `Cc1cc(C(=O)OCc2nc3ccccc3s2)c(C)o1` the value was 4.49.
For `O=C(NCCCc1ccccc1)c1ccccc1O` the value was 5.03; for `Cc1c(C(=O)N2CCc3ccccc3C2)sc2nc(-c3ccccc3)cn12`, 4.87.
Regarding `COc1cccc(N2CCN(CC(=O)Nc3nc4c(s3)CC(C)CC4)CC2)c1` (stereo unspecified), the pIC50 is 4.98.
Consider `OCCn1c(-c2ccc3c(c2)OCO3)csc1=Nc1ccccc1`, for which the pIC50 was 4.63.
As to `Cc1ccc2[nH]c3c(c2c1)CCc1cn[nH]c1-3`, the pIC50 is 4.75.
For `Cc1cccc(S(=O)(=O)C(C#N)c2nc3ccccc3nc2N2CC(C)OC(C)C2)c1` (stereo unspecified) the value was 4.84; for `CC1CCCN(c2ccc(C(=O)NCCc3ccccc3)cn2)C1` (stereo unspecified), 4.31; for `Cc1nc(N2CCN(Cc3ccccc3)CC2)nc2c1C(=O)CC(c1ccco1)C2` (stereo unspecified), 4.98.
For `COc1cc(Cc2cnc(N)nc2N)cc(OC)c1OC` the value was 6.47; for `Cc1cccc2cc(CN(Cc3ccco3)C(=O)NC3CCCCC3)c(=O)[nH]c12`, 4.83; for `CCOC(=O)c1cnc(-n2nc(C)cc2C)nc1NC(C)c1ccccc1` (stereo unspecified), 5.56.
For `CCOC(=O)c1c(C)[nH]c(C)c1C(=O)Cn1nnc(-c2ccccc2C)n1` the value was 5.26; for `CCOC(=O)c1csc(Nc2nc3ccc(F)cc3s2)n1`, 5.23; for `Cc1nn(-c2nc3ccccc3n2Cc2ccccc2)c2c1C(=O)CC(C)(C)C2`, 5.07.
For the molecule `CN(C)c1ccc(C2C=C(c3ccc(Cl)cc3OC(F)F)Nc3ncnn32)cc1` (stereo unspecified), the pIC50 was 5.71.
For `O=C(Nc1nnc(-c2ccc(F)cc2)o1)c1ccco1` the value was 4.79; for `c1ccc(-n2nnnc2Oc2cccc3cccnc23)cc1`, 5.12.
For `CC(C)c1ccc(-c2nnn(Cc3nc4ccccc4s3)n2)cc1` the value was 4.64; for `N#Cc1c(NC(=O)c2ccc(Br)o2)n(-c2ccccc2)c2nc3ccccc3nc12`, 4.82.
For `COc1ccc2c(c1)CCc1c(C(=O)N3CCc4ccccc4C3)noc1-2` the value was 5.24; for `Cc1ccc(Nc2cc(C)nn2-c2nc(C)cc(=O)[nH]2)cc1`, 6.74; for `Cn1c(Oc2ccccc2NCc2cc(Br)ccc2O)cc(=O)n(C)c1=O`, 5.39.
Take `CC1CCCN(S(=O)(=O)c2ccc(NC(=O)Cn3nnc(-c4ccccc4F)n3)cc2)C1` (stereo unspecified): the pIC50 is 4.58.
For `Clc1ccc(COC(Cn2ccnc2)c2ccc(Cl)cc2Cl)cc1` (stereo unspecified) the value was 5.64.
For `CCOCCn1c(CN(Cc2ccccc2)Cc2ccccc2)nc2c1c(=O)n(C)c(=O)n2C` the value was 4.88; for `CCOc1ccc(Nc2cc(C)nc(-n3nc(C)cc3C)n2)cc1`, 5.38; for `COc1cc(-c2nc(Cc3ccccc3Cl)no2)cc(OC)c1OC`, 4.94.
For `COc1ccc(S(=O)(=O)Nc2ccc(S(=O)(=O)N3CCCCC3)cc2)cc1` the value was 4.82.
For the molecule `CC(C)(C)NC(=O)C(c1ccco1)N(C(=O)Cn1nnc(-c2ccc(F)cc2)n1)c1cccc(F)c1` (stereo unspecified), the pIC50 is 4.68.
For `O=S(=O)(Nc1cc(Cl)ccc1N1CCCCC1)c1cccs1` the value was 4.90; for `CCn1cc(C(=O)O)c(=O)c2cc(OC)ccc21`, 5.01.
For `CC1(C)CC(=O)C=C(NCCN2CCN(C(=O)Nc3ccc(Cl)c(Cl)c3)CC2)C1` the value was 4.69; for `CN(Cc1ccccc1)c1ncnc2c1cnn2-c1ccccc1`, 4.89.
For `N=c1n(Cc2ccccc2)c2ccccc2n1CC(O)COc1ccccc1` (stereo unspecified) the value was 4.67; for `Cc1c(-c2nc(N)nc(Nc3ccccc3)n2)oc2ccccc12`, 4.91; for `Cc1onc(-c2c(F)cccc2Cl)c1C(=O)Nc1nc2c(s1)CCCC2`, 4.71.
